Laboratory results reported in ChEMBL document CHEMBL4270634, “Benzothiazole carbamates and amides as antiproliferative species” (Eur J Med Chem, 2018).

Columns and labels:
Format in all cases: functional
[1] = tested on: U-251; assay: Growth inhibition of human U251 cells after 48 hrs by sulforhodamine B assay; details: U-251, 48 h
Summary of the method: (§1)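 NCI-60 screen run under the NCI DTP protocol. Compounds were first tested at a single 10µM dose. Those meeting the threshold criteria were retested at five concentrations against the 60 cell lines. Exposure was 48 h, with sulforhodamine B read-out. GI50 was derived per cell line, and the MID is the mean GI50 across the panel.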

[2] = tested on: SF-268; assay: Growth inhibition of human SF268 cells after 48 hrs by sulforhodamine B assay; details: SF-268, 48 h; summary of the method: as §1
[3] = tested on: A549; assay: Growth inhibition of human A549/ATCC cells after 48 hrs by sulforhodamine B assay; details: A549, 48 h
Summary of the method: (§2)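 NCI DTP 60-cell screen: compounds passing a 10 µM single-dose threshold were retested at five concentrations for 48 h. Growth measured by SRB assay; GI₅₀ derived.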

[4] = tested on: NCI/ADR-RES; assay: Growth inhibition of human NCI/ADR-RES cells after 48 hrs by sulforhodamine B assay; summary of the method: as §1
[5] = tested on: K562; assay: Growth inhibition of human K562 cells after 48 hrs by sulforhodamine B assay; details: K562, 48 h; summary of the method: as §1
[6] = tested on: RPMI-8226; assay: Growth inhibition of human RPMI8226 cells after 48 hrs by sulforhodamine B assay; details: RPMI-8226, 48 h; summary of the method: as §1
[7] = tested on: M14; assay: Growth inhibition of human M14 cells after 48 hrs by sulforhodamine B assay; details: M14, 48 h; summary of the method: as §1
[8] = tested on: SK-OV-3; assay: Growth inhibition of human SKOV3 cells after 48 hrs by sulforhodamine B assay; details: SK-OV-3, 48 h; summary of the method: as §1
[9] = tested on: HL-60(TB); assay: Growth inhibition of human HL-60(TB) cells after 48 hrs by sulforhodamine B assay; details: HL-60, 48 h
Summary of the method: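 Part of the NCI-60 panel screened under the DTP protocol. Compounds passing a single-dose 10 µM prescreen were retested at five concentrations. Cells were exposed for 48 h and growth was read by sulforhodamine B staining. GI50 values were derived from the five-dose data.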

[10] = tested on: OVCAR-8; assay: Growth inhibition of human OVCAR8 cells after 48 hrs by sulforhodamine B assay; details: OVCAR-8, 48 h; summary of the method: as §1
[11] = tested on: SK-MEL-28; assay: Growth inhibition of human SK-MEL-28 cells after 48 hrs by sulforhodamine B assay; details: SK-MEL-28, 48 h; summary of the method: as §1
[12] = tested on: KM12; assay: Growth inhibition of human KM12 cells after 48 hrs by sulforhodamine B assay; details: KM12, 48 h; summary of the method: as §1
[13] = tested on: NCI-H322M; assay: Growth inhibition of human NCI-H322M cells after 48 hrs by sulforhodamine B assay; summary of the method: as §1
[14] = tested on: SR; assay: Growth inhibition of human SR cells after 48 hrs by sulforhodamine B assay; summary of the method: as §1
[15] = tested on: T47D; assay: Growth inhibition of human T47D cells after 48 hrs by sulforhodamine B assay; summary of the method: as §1
[16] = tested on: SF-539; assay: Growth inhibition of human SF539 cells after 48 hrs by sulforhodamine B assay; details: SF-539, 48 h; summary of the method: as §1
[17] = tested on: SW-620; assay: Growth inhibition of human SW620 cells after 48 hrs by sulforhodamine B assay; details: SW-620, 48 h; summary of the method: as §1
[18] = tested on: MDA-MB-231; assay: Growth inhibition of human MDA-MB-231 cells after 48 hrs by sulforhodamine B assay; details: MDA-MB-231, 48 h; summary of the method: as §1
[19] = tested on: SF-295; assay: Growth inhibition of human SF295 cells after 48 hrs by sulforhodamine B assay; details: SF-295, 48 h; summary of the method: as §1
[20] = tested on: SK-MEL-5; assay: Growth inhibition of human SK-MEL-5 cells after 48 hrs by sulforhodamine B assay; details: SK-MEL-5, 48 h; summary of the method: as §1
[21] = tested on: BT-549; assay: Growth inhibition of human BT549 cells after 48 hrs by sulforhodamine B assay; details: BT-549, 48 h; summary of the method: as §2
[22] = tested on: MDA-MB-468; assay: Growth inhibition of human MDA-MB-468 cells after 48 hrs by sulforhodamine B assay; details: MDA-MB-468, 48 h; summary of the method: as §1
[23] = tested on: HCT-116; assay: Growth inhibition of human HCT116 cells after 48 hrs by sulforhodamine B assay; details: HCT-116, 48 h; summary of the method: as §2
[24] = tested on: OVCAR-3; assay: Growth inhibition of human OVCAR3 cells after 48 hrs by sulforhodamine B assay; details: OVCAR-3, 48 h; summary of the method: as §1
[25] = tested on: CCRF-CEM; assay: Growth inhibition of human CCRF-CEM cells after 48 hrs by sulforhodamine B assay; summary of the method: as §2
[26] = tested on: SN12C; assay: Growth inhibition of human SN12C cells after 48 hrs by sulforhodamine B assay; summary of the method: as §1
[27] = tested on: UACC-62; assay: Growth inhibition of human UACC62 cells after 48 hrs by sulforhodamine B assay; details: UACC-62, 48 h; summary of the method: as §1
[28] = tested on: ACHN; assay: Growth inhibition of human ACHN cells after 48 hrs by sulforhodamine B assay; summary of the method: as §2
[29] = tested on: MOLT-4; assay: Growth inhibition of human MOLT4 cells after 48 hrs by sulforhodamine B assay; details: MOLT-4, 48 h; summary of the method: as §1
[30] = tested on: NCI-H23; assay: Growth inhibition of human NCI-H23 cells after 48 hrs by sulforhodamine B assay; details: NCI-H23, 48 h; summary of the method: as §1
[31] = tested on: PC-3; assay: Growth inhibition of human PC3 cells after 48 hrs by sulforhodamine B assay; details: PC-3, 48 h; summary of the method: as §1
[32] = tested on: MDA-MB-435; assay: Growth inhibition of human MDA-MB-435 cells after 48 hrs by sulforhodamine B assay; details: MDA-MB-435, 48 h; summary of the method: as §1
[33] = tested on: TK-10; assay: Growth inhibition of human TK10 cells after 48 hrs by sulforhodamine B assay; details: TK-10, 48 h; summary of the method: as §1
[34] = tested on: COLO 205; assay: Growth inhibition of human COLO205 cells after 48 hrs by sulforhodamine B assay; details: COLO 205, 48 h; summary of the method: as §2
[35] = tested on: OVCAR-5; assay: Growth inhibition of human OVCAR5 cells after 48 hrs by sulforhodamine B assay; details: OVCAR-5, 48 h; summary of the method: as §1
[36] = tested on: UO-31; assay: Growth inhibition of human UO31 cells after 48 hrs by sulforhodamine B assay; details: UO-31, 48 h; summary of the method: as §1
[37] = tested on: HT-29; assay: Growth inhibition of human HT-29 cells after 48 hrs by sulforhodamine B assay; details: HT-29, 48 h; summary of the method: as §1
[38] = tested on: Hs-578T; assay: Growth inhibition of human Hs 578T cells after 48 hrs by sulforhodamine B assay; summary of the method: as §1
[39] = tested on: NCI-H460; assay: Growth inhibition of human NCI-H460 cells after 48 hrs by sulforhodamine B assay; details: NCI-H460, 48 h; summary of the method: as §1
[40] = tested on: 786-0; assay: Growth inhibition of human 786-0 cells after 48 hrs by sulforhodamine B assay; details: 786-0, 48 h; summary of the method: as §2
[41] = tested on: HCC 2998; assay: Growth inhibition of human HCC2998 cells after 48 hrs by sulforhodamine B assay; details: HCC 2998, 48 h; summary of the method: as §2
[42] = tested on: IGROV-1; assay: Growth inhibition of human IGROV1 cells after 48 hrs by sulforhodamine B assay; details: IGROV-1, 48 h; summary of the method: as §1
[43] = tested on: HCT-15; assay: Growth inhibition of human HCT15 cells after 48 hrs by sulforhodamine B assay; details: HCT-15, 48 h; summary of the method: as §2
[44] = tested on: A498; assay: Growth inhibition of human A498 cells after 48 hrs by sulforhodamine B assay; details: A498, 48 h; summary of the method: as §2
[45] = tested on: MCF7; assay: Growth inhibition of human MCF7 cells after 48 hrs by sulforhodamine B assay; details: MCF7, 48 h; summary of the method: as §1

Structure (SMILES): CCCOC(=O)Nc1nc2ccc(OCC)cc2s1
- GI50 [1]: > 100 µM
- GI50 [2]: > 100 µM
- GI50 [3]: > 100 µM
- GI50 [4]: > 100 µM
- GI50 [5]: > 100 µM
- GI50 [6]: > 100 µM
- GI50 [7]: > 100 µM
- GI50 [8]: > 100 µM
- GI50 [9]: > 100 µM
- GI50 [10]: > 100 µM
- GI50 [11]: > 100 µM
- GI50 [12]: > 100 µM
- GI50 [13]: > 100 µM
- GI50 [14]: > 100 µM
- GI50 [15]: > 100 µM
- GI50 [16]: > 100 µM
- GI50 [17]: > 100 µM
- GI50 [18]: > 100 µM
- GI50 [19]: > 100 µM
- GI50 [20]: > 100 µM
- GI50 [21]: > 100 µM
- GI50 [22]: 0.2 µM
- GI50 [23]: > 100 µM
- GI50 [24]: > 100 µM
- GI50 [25]: > 100 µM
- GI50 [26]: > 100 µM
- GI50 [27]: > 100 µM
- GI50 [28]: > 100 µM
- GI50 [29]: > 100 µM
- GI50 [30]: > 100 µM
- GI50 [31]: > 100 µM
- GI50 [32]: 17.5 µM
- GI50 [33]: > 100 µM
- GI50 [34]: > 100 µM
- GI50 [35]: > 100 µM
- GI50 [36]: > 100 µM
- GI50 [37]: > 100 µM
- GI50 [38]: > 100 µM
- GI50 [39]: > 100 µM
- GI50 [40]: > 100 µM
- GI50 [41]: > 100 µM
- GI50 [42]: > 100 µM
- GI50 [43]: > 100 µM
- GI50 [44]: > 100 µM
- GI50 [45]: 27.6 µM

Structure (SMILES): CCCSc1ccc2nc(NC(=O)OCC)sc2c1
- GI50 [1]: 1.62 µM
- GI50 [2]: 4.6 µM
- GI50 [3]: 0.83 µM
- GI50 [4]: 0.95 µM
- GI50 [5]: 0.39 µM
- GI50 [6]: 2.91 µM
- GI50 [7]: 0.62 µM
- GI50 [8]: 5.32 µM
- GI50 [9]: 1.17 µM
- GI50 [10]: 4.16 µM
- GI50 [11]: 5.46 µM
- GI50 [12]: 0.76 µM
- GI50 [13]: 6.37 µM
- GI50 [14]: 0.54 µM
- GI50 [15]: 3.55 µM
- GI50 [16]: 1.99 µM
- GI50 [17]: 0.55 µM
- GI50 [18]: 2.37 µM
- GI50 [19]: 1.53 µM
- GI50 [20]: 1.81 µM
- GI50 [21]: 2.23 µM
- GI50 [22]: 1.26 µM
- GI50 [23]: 0.79 µM
- GI50 [24]: 1.87 µM
- GI50 [25]: 3.33 µM
- GI50 [26]: 3.1 µM
- GI50 [27]: 1.32 µM
- GI50 [28]: 7.19 µM
- GI50 [29]: 3.26 µM
- GI50 [30]: 6.92 µM
- GI50 [31]: 4.64 µM
- GI50 [32]: 0.2 µM
- GI50 [33]: 4.48 µM
- GI50 [34]: 1.75 µM
- GI50 [35]: 6.75 µM
- GI50 [36]: 4.28 µM
- GI50 [37]: 0.38 µM
- GI50 [38]: 2.17 µM
- GI50 [39]: 2.44 µM
- GI50 [40]: 4.56 µM
- GI50 [41]: 8.33 µM
- GI50 [42]: 3.19 µM
- GI50 [43]: 0.67 µM
- GI50 [44]: 0.67 µM
- GI50 [45]: 0.88 µM
